Results on three compounds are retold here after ChEMBL document CHEMBL1138485, “Discovery of inducible nitric oxide synthase (iNOS) inhibitor development candidate KD7332, part 1: Identification of a novel, potent, and selective series of quinolinone iNOS dimerization inhibitors that are orally active in rodent pain models” (J Med Chem, 2009).

A word on the EC50: it is the concentration giving half of the maximal effect. As a reminder, the AUC is the area under the concentration-time curve, a measure of exposure. Low readings indicate low exposure, high ones high exposure. Usually Tmax stands for the time at which the peak concentration occurs. Usually half-life stands for how long it takes for the measured level to halve. Read a low half-life as fast loss. The term inhibition denotes the change of the read-out against control, counted positive when it falls. A higher inhibition goes with a response far below the control. Broadly, the ED50 is the dose that gives a 50% effect, or the effect in half of the subjects. Low readings indicate greater potency, high ones weaker potency. As a reminder, the CL/F is the apparent clearance, not corrected for the fraction that reaches the circulation. A word on the Cmax: it is the peak of the concentration-time curve.

Chain of Cytochrome P450 2C9 (P11712 whole entry): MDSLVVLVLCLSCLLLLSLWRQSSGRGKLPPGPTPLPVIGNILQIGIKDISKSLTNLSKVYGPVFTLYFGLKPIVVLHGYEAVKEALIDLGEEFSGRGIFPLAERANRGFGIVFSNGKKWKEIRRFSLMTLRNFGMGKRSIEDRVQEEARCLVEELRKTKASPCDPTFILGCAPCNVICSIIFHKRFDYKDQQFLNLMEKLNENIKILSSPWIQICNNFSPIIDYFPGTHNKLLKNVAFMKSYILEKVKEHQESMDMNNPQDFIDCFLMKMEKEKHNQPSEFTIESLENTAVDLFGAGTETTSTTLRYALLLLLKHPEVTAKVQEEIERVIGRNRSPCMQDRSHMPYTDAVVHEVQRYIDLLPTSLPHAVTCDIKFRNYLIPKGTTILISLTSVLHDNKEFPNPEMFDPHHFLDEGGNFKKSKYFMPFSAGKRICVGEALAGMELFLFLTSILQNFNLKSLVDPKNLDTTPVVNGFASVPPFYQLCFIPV
Chain of Cytochrome P450 2D6 (P10635 whole entry): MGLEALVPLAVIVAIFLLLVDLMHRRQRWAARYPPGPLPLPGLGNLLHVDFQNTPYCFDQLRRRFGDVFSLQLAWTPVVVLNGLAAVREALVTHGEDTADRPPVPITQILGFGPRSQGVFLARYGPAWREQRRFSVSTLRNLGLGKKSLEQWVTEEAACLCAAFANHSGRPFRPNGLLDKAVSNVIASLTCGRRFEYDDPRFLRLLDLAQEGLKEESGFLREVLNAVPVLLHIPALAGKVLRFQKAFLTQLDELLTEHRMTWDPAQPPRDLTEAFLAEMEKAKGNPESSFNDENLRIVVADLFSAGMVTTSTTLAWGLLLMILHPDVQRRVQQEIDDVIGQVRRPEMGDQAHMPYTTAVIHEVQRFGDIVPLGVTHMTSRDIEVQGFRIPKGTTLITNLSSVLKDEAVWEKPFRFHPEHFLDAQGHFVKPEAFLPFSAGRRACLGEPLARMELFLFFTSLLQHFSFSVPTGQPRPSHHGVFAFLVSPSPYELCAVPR

The first series concerns the target Cytochrome P450 2C9 (Homo sapiens, UniProt P11712). The series can be described thus: Inhibition of CYP2C9. The class given is ADME.
Settings: not given
Take `Cc1ncsc1C(=O)N(Cc1cc(=O)[nH]c2c(F)cccc12)c1cccc(Cl)c1`: the midpoint of the response, the EC50, lay at 33 µM.
`Cc1ncsc1C(=O)N(Cc1c[n+]([O-])cc2c(F)c(F)ccc12)c1cccc(Cl)c1` gave an EC50 of 55 µM.
`Cn1cncc1C(=O)N(Cc1cc(=O)[nH]c2c(F)c(F)ccc12)c1cccc(Cl)c1`: the EC50 is 25 µM.

Test system in the next series: not listed separately
The series can be described thus: AUC in mouse at 10 mg/kg, po. Type of series: ADME, organism-based. Also on record: dose 10 mg/kg, route oral. The settings on record: plasma.
Turning to `Cc1ncsc1C(=O)N(Cc1cc(=O)[nH]c2c(F)cccc12)c1cccc(Cl)c1`, the AUC was found to be 450 ng·h/mL.
`Cn1cncc1C(=O)N(Cc1cc(=O)[nH]c2c(F)c(F)ccc12)c1cccc(Cl)c1` had an AUC of 520 ng·h/mL.

The target in a further series is Voltage-gated inwardly rectifying potassium channel KCNH2 (Homo sapiens, UniProt Q12809). The series can be described thus: Activity at human ERG by patch clamp assay.
Chain of Voltage-gated inwardly rectifying potassium channel KCNH2 (Q12809 whole entry): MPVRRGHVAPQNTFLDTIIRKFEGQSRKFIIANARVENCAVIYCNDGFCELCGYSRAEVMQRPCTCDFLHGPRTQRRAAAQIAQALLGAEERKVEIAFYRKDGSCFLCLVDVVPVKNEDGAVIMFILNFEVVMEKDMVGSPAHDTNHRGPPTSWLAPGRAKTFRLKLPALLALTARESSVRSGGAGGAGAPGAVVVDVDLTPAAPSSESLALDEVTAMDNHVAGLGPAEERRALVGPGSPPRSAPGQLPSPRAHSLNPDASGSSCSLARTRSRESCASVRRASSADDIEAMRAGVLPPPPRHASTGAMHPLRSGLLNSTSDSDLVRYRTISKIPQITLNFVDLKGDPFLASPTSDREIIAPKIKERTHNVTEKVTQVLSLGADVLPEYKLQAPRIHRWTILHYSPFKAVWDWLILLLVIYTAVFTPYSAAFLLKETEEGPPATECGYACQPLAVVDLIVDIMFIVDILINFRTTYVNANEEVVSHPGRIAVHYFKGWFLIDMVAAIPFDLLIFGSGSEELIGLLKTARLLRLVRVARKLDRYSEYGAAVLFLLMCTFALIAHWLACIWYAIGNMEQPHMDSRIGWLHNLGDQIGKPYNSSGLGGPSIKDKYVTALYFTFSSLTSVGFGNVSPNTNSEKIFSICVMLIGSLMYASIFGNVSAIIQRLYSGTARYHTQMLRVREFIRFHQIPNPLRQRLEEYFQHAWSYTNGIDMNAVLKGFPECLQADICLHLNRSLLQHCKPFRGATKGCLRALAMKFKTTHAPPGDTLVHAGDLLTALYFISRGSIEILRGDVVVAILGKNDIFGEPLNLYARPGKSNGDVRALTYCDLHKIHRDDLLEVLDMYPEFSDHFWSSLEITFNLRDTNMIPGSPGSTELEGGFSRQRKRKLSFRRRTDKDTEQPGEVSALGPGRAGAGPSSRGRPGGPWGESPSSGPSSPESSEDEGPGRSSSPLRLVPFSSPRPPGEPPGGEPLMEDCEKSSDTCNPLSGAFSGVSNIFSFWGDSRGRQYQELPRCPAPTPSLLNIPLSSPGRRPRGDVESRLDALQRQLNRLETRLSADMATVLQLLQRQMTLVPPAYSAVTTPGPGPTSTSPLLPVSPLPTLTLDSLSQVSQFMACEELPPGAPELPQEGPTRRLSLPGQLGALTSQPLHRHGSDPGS
Settings: not given
`Cn1cncc1C(=O)N(Cc1cc(=O)[nH]c2c(F)c(F)ccc12)c1cccc(Cl)c1` showed an EC50 of 8 µM.

Test system in the next series: not listed separately
The series can be described thus: Tmax in mouse at 10 mg/kg, po. The settings on record: in vivo. The class given is ADME, organism-based. Also on record: dose 10 mg/kg, route oral.
As for `Cc1ncsc1C(=O)N(Cc1cc(=O)[nH]c2c(F)cccc12)c1cccc(Cl)c1`, the Tmax came to 30 min.
The same measure, in the same setting: for `Cn1cncc1C(=O)N(Cc1cc(=O)[nH]c2c(F)c(F)ccc12)c1cccc(Cl)c1` the value was 15 min.

Test system in another series: not listed separately
In words: Half life in mouse at 10 mg/kg, po. The settings on record: in vivo. Type of series: ADME, organism-based. Also on record: dose 10 mg/kg, route oral.
The compound `Cc1ncsc1C(=O)N(Cc1cc(=O)[nH]c2c(F)cccc12)c1cccc(Cl)c1` gave a half-life of 54 min.
As for `Cn1cncc1C(=O)N(Cc1cc(=O)[nH]c2c(F)c(F)ccc12)c1cccc(Cl)c1`, the half-life was 66 min.

Another series concerns the target T1, CYP1A2 (Homo sapiens, UniProt P05177).
T1 sequence (P05177 whole entry): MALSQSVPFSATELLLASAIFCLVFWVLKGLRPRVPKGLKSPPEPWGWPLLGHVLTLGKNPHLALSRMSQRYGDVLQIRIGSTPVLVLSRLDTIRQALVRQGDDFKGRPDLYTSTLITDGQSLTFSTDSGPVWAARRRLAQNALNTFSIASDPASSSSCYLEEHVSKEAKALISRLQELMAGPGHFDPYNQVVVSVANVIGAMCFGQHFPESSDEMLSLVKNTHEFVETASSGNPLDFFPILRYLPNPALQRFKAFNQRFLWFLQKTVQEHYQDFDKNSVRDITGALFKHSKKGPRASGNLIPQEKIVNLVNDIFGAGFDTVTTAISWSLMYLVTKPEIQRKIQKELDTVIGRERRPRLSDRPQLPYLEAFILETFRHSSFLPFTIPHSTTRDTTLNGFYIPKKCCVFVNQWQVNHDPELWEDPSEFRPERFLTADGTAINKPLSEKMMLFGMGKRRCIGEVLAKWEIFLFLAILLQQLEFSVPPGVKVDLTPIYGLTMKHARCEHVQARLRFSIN
The series can be described thus: Inhibition of CYP1A2 at 100 uM.
Settings: not given
The class given is ADME.
The compound `Cc1ncsc1C(=O)N(Cc1cc(=O)[nH]c2c(F)cccc12)c1cccc(Cl)c1` had an inhibition at 100 µM of under 50%.
`Cc1ncsc1C(=O)N(Cc1c[n+]([O-])cc2c(F)c(F)ccc12)c1cccc(Cl)c1` registered an inhibition at 100 µM of under 50%.

The next series has as its system Mus musculus. The series can be described thus: Volume of distribution in mouse at 10 mg/kg, po. Type of series: ADME, organism-based. Also on record: dose 10 mg/kg, route oral. The note with it: in vivo.
For `Cc1ncsc1C(=O)N(Cc1cc(=O)[nH]c2c(F)cccc12)c1cccc(Cl)c1`, the Vdss is 1.6 L/kg.
Take `Cn1cncc1C(=O)N(Cc1cc(=O)[nH]c2c(F)c(F)ccc12)c1cccc(Cl)c1`: the Vdss was found to be 1.1 L/kg.

The target of the next series is CYP2D6 (Homo sapiens, UniProt P10635). The series can be described thus: Inhibition of CYP2D6 at 100 uM. The class given is ADME.
Chain of CYP2D6 (P10635 whole entry): as the sequence (P10635 whole entry) above
Settings: not given
In the case of `Cc1ncsc1C(=O)N(Cc1cc(=O)[nH]c2c(F)cccc12)c1cccc(Cl)c1`, the inhibition at 100 µM is under 50%.
On the same count and under the same terms, the figure for `Cc1ncsc1C(=O)N(Cc1c[n+]([O-])cc2c(F)c(F)ccc12)c1cccc(Cl)c1` is under 50%.

The target of the next series is T2, Nitric oxide synthase 3 (Homo sapiens, UniProt P29474).
T2 sequence (P29474 whole entry): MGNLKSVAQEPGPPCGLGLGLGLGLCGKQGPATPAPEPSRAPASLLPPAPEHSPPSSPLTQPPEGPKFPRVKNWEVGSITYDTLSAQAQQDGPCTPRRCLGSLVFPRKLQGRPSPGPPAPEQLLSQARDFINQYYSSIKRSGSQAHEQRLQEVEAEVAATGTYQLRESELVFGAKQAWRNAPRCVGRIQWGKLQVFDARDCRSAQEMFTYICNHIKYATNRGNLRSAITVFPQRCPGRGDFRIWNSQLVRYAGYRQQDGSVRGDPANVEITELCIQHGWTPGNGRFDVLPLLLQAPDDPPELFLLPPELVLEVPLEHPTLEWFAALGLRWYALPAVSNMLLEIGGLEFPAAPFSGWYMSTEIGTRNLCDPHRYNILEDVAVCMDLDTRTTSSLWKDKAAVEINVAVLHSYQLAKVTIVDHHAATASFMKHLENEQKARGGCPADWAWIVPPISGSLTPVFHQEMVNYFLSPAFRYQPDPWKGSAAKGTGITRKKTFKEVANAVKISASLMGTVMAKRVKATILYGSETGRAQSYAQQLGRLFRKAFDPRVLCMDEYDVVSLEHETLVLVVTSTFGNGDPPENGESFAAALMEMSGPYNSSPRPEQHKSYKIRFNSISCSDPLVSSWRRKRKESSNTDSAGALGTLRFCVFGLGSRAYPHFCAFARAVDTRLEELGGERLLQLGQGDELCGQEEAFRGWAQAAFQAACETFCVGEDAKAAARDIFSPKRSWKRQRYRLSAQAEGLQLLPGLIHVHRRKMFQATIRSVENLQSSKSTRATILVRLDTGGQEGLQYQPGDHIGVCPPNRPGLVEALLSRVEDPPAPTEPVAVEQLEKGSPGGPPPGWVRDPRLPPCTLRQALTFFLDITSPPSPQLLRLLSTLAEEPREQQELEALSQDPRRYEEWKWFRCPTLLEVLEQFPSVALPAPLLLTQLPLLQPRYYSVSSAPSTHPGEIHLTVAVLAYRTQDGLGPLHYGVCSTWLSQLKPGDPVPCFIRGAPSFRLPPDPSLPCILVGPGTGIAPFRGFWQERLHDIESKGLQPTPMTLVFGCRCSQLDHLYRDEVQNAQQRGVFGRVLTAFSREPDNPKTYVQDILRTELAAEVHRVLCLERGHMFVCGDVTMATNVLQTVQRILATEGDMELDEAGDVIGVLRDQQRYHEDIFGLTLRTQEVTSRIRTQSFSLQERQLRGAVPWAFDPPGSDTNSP
In words: Inhibition of human eNOS expressed in HEK293 cells assessed as NO production by transient transfection assay.
Settings: not given
The class given is cell-based. In a few lines:
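HEK293 cells grown to ~70% confluence in DMEM/10% FBS with pen/strep, transfected with 15 µg human eNOS plasmid plus Fugene 6 (3:1 µL:µg), 4 h at 37 °C, 10% CO2. Cells replated at 5 × 10⁵/mL, compound added at once, 24 h incubation, then A23187 (83 nM final). After 18 h, NO read by DAN fluorescence.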
Turning to `Cc1ncsc1C(=O)N(Cc1cc(=O)[nH]c2c(F)cccc12)c1cccc(Cl)c1`, the 50% effective concentration (EC50) was 26 µM.
As for `Cc1ncsc1C(=O)N(Cc1c[n+]([O-])cc2c(F)c(F)ccc12)c1cccc(Cl)c1`, the EC50 is 34 µM.
As for `Cn1cncc1C(=O)N(Cc1cc(=O)[nH]c2c(F)c(F)ccc12)c1cccc(Cl)c1`, the EC50 is 0.42 µM.

Another series concerns Mus musculus. In words: Reduction of plasma nitrate level in LPS-challenged po dosed BALB/c mouse. Type of series: functional.
Settings: not given
In a few lines:
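Male Balb/c mice were dosed by oral gavage (90% PEG/5% Tween 80/5% PVP + 90% CMC (0.5% w/v)) at t = 0 h, 30 mg/kg for single-dose lines. LPS 10 mg/kg ip in 0.9% NaCl followed immediately. At 6 h, EDTA plasma was taken for nitrate and drug levels. Nitrate reduction is relative to vehicle; ED50 came from full oral dose-response.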
Compound `Cc1ncsc1C(=O)N(Cc1cc(=O)[nH]c2c(F)cccc12)c1cccc(Cl)c1` came in with an ED50 of 10 mg/kg.
On the same count and under the same terms, the figure for `Cn1cncc1C(=O)N(Cc1cc(=O)[nH]c2c(F)c(F)ccc12)c1cccc(Cl)c1` is 5 mg/kg.

Test system in the next series: not listed separately
The series can be described thus: Plasma clearance in mouse at 10 mg/kg, po. The class given is ADME, organism-based. On the set-up: dose 10 mg/kg, route oral.
Settings: not given
As to `Cc1ncsc1C(=O)N(Cc1cc(=O)[nH]c2c(F)cccc12)c1cccc(Cl)c1`, the CL/F was over 100 mL/min/kg.
Still for that read-out and setting: the figure for `Cn1cncc1C(=O)N(Cc1cc(=O)[nH]c2c(F)c(F)ccc12)c1cccc(Cl)c1` is over 100 mL/min/kg.

In a further series the target is Cytochrome P450 3A4 (Homo sapiens, UniProt P08684). The series can be described thus: Inhibition of CYP3A4. The class given is ADME.
Chain of Cytochrome P450 3A4 (P08684 whole entry): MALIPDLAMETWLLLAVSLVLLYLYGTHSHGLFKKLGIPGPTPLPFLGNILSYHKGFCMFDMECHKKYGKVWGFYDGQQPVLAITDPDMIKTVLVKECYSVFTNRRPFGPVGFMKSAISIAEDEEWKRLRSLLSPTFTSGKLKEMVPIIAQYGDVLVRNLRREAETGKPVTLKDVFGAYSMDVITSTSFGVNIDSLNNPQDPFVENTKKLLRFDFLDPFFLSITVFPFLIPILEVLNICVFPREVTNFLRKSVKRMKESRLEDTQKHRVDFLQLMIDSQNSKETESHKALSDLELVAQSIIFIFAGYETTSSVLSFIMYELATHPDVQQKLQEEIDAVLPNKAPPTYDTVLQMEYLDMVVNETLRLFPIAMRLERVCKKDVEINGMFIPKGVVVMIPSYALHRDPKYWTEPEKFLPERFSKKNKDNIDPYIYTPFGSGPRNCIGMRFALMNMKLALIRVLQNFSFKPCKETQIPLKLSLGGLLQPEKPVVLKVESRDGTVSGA
Settings: not given
`Cc1ncsc1C(=O)N(Cc1cc(=O)[nH]c2c(F)cccc12)c1cccc(Cl)c1` came in with an EC50 of 7000 nM.
In the case of `Cc1ncsc1C(=O)N(Cc1c[n+]([O-])cc2c(F)c(F)ccc12)c1cccc(Cl)c1`, the EC50 was 1800 nM.
`Cn1cncc1C(=O)N(Cc1cc(=O)[nH]c2c(F)c(F)ccc12)c1cccc(Cl)c1` registered an EC50 of 1400 nM.

In another series the test system is Mus musculus. The series can be described thus: Antinociceptive activity against formalin-induced phase 2 pain in mouse paw assessed as pain behavior at 100 mg/kg, po pretreated 30 mins before formalin challenge relative to control. Type of series: functional.
Settings: not given
The gist of the method:
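Mice were dosed 100 mg/kg po (PEG/Tween 80/PVP + CMC vehicle) 30 min before 20 µL formalin into the left hind paw. Phase II pain-behavior duration was timed 25–45 min post-injection by a single observer. Results are mean ± SE, n = 5–6 mice, compared to vehicle by one-way ANOVA with post hoc tests.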
As for `Cc1ncsc1C(=O)N(Cc1cc(=O)[nH]c2c(F)cccc12)c1cccc(Cl)c1`, the Activity worked out at 40%.
Consider `Cn1cncc1C(=O)N(Cc1cc(=O)[nH]c2c(F)c(F)ccc12)c1cccc(Cl)c1`, for which the Activity is on record as 65%.

Test system in a further series: not listed separately
In words: Cmax in mouse at 10 mg/kg, po. The class given is ADME, organism-based. Also on record: dose 10 mg/kg, route oral. The settings on record: in vivo.
In turn, `Cc1ncsc1C(=O)N(Cc1cc(=O)[nH]c2c(F)cccc12)c1cccc(Cl)c1` came in with a Cmax of 1400 nM.
The same measure, in the same setting: for `Cn1cncc1C(=O)N(Cc1cc(=O)[nH]c2c(F)c(F)ccc12)c1cccc(Cl)c1` the value was 2200 nM.

The next series concerns the target Cytochrome P450 2D6 (Homo sapiens, UniProt P10635). In words: Inhibition of CYP2D6.
Settings: not given
The class given is ADME.
Regarding `Cc1ncsc1C(=O)N(Cc1cc(=O)[nH]c2c(F)cccc12)c1cccc(Cl)c1`, the 50% effective concentration (EC50) was over 100 µM.
The same measure, in the same setting: the figure for `Cc1ncsc1C(=O)N(Cc1c[n+]([O-])cc2c(F)c(F)ccc12)c1cccc(Cl)c1` is over 100 µM; for `Cn1cncc1C(=O)N(Cc1cc(=O)[nH]c2c(F)c(F)ccc12)c1cccc(Cl)c1` it is 21 µM.

The target of another series is Cytochrome P450 2C19 (Homo sapiens, UniProt P33261). In words: Inhibition of CYP2C19.
Chain of Cytochrome P450 2C19 (P33261 whole entry): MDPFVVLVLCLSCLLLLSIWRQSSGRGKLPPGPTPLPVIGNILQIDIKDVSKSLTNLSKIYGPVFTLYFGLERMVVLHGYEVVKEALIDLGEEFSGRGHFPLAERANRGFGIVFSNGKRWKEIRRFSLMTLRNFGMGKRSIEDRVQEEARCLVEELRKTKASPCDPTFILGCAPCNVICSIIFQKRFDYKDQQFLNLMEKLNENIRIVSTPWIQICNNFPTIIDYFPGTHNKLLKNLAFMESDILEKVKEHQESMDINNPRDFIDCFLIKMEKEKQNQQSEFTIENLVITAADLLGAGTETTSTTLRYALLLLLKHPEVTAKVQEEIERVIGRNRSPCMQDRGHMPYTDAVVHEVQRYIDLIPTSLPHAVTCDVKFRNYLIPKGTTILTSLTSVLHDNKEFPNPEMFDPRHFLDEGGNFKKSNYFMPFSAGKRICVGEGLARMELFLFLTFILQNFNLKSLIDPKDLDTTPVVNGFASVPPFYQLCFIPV
Settings: not given
Type of series: ADME.
`Cc1ncsc1C(=O)N(Cc1cc(=O)[nH]c2c(F)cccc12)c1cccc(Cl)c1` returned an EC50 of 13 µM.
On to `Cc1ncsc1C(=O)N(Cc1c[n+]([O-])cc2c(F)c(F)ccc12)c1cccc(Cl)c1`, for which the response was half-maximal at 93 µM (EC50).
Take `Cn1cncc1C(=O)N(Cc1cc(=O)[nH]c2c(F)c(F)ccc12)c1cccc(Cl)c1`: the response was half-maximal at 11 µM (EC50).
